ChEMBL document CHEMBL5038600, “Discovery of M-1121 as an Orally Active Covalent Inhibitor of Menin-MLL Interaction Capable of Achieving Complete and Long-Lasting Tumor Regression” (J Med Chem, 2021)
Active and inactive are the calls of the source. The rule behind the calls is not given here.

Tests used:
Menin (Homo sapiens) = biological target: T1, Menin (Homo sapiens) (UniProt O00255); experiment: Binding affinity to recombinant human menin protein assessed as covalent complex formation incubated for 10 mins by LC/MS analysis; parameters: concentration or dose not given beside the values
T1 sequence (whole entry): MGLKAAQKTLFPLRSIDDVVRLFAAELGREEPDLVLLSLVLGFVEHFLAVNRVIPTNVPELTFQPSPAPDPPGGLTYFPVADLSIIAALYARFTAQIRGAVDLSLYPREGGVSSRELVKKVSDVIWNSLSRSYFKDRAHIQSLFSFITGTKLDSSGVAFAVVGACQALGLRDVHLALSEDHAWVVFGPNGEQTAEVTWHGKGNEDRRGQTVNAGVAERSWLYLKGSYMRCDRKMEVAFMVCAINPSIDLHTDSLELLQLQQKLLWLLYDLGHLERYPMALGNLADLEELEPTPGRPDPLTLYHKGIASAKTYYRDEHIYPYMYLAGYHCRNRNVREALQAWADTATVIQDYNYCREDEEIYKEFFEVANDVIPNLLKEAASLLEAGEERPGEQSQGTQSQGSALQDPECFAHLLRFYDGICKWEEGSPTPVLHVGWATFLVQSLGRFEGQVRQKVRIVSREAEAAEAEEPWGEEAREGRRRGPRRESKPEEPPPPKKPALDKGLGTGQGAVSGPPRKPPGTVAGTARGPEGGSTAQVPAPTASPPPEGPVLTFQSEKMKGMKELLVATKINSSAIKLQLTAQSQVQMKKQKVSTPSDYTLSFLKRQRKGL

[1] = Volume of distribution at steady state in C57BL/6 mouse at 1 mg/kg, iv; format: ADME, organism-based; conditions: in vivo, read-out: Vdss
Method in brief: (§1)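 Female C57BL/6 mice, single IV dose of 1 mg/kg given as a solution in 10% NMP, 10% Solutol HS15 and 80% saline. Parameters come from the plasma concentration–time profile.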

[2] = AUC (0 to infinity) in C57BL/6 mouse at 1 mg/kg, iv; format: ADME, organism-based; parameters: time infinity, route intravenous, dose 1 mg/kg; conditions: in vivo; method in brief: as §1
[3] = Tmax in C57BL/6 mouse at 5 mg/kg, po; format: ADME, organism-based; conditions: in vivo
Method in brief: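 Female C57BL/6 mice, single oral dose of 5 mg/kg in 0.5% methyl cellulose + 0.2% Tween 80 (w/w). Bioavailability is calculated against the 1 mg/kg IV arm.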

SEM cells = experiment: Anti-proliferative activity against human SEM cells harboring MLL/AF4 fusion protein assessed as cell growth inhibition measured after 4 days by Cell Titre Glo Luminescent Cell viability assay; format: functional, cell-based; conditions: 96 h
Method in brief: (§2)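 Leukemia lines plated in triplicate in RPMI 1640 at 37 °C, 5% CO2. 9-point dose response from 10 μM top concentration with 1:3 serial dilutions, 0.1% DMSO final; DMSO vehicle control column. Cellular ATP read by CellTiter-Glo at day 0 and after 4 days. Averages from three independent experiments.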

K562 = experiment: Anti-proliferative activity against human K562 cells harboring MLL wild-type protein assessed as cell growth inhibition measured after 4 days by Cell Titre Glo Luminescent Cell viability assay; format: functional, cell-based; conditions: K562, 96 h; method in brief: as §2
MV4-11 [4] = experiment: Suppression of HOXA9 gene expression in human MV4-11 cells at 10 nM measured after 24 hrs by qRT-PCR analysis; format: functional, cell-based
[5] = Protein binding in human plasma at 1 uM incubated for 5 hrs by liquid chromatography-tandem mass spectrometry; format: ADME, cell-free
Method in brief: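 Equilibrium dialysis: plasma spiked at 1 μM against dialysis buffer, shaken 5 h at 37 °C, with warfarin and quinidine (1 μM) as controls. Samples matrix-matched, quenched with acetonitrile containing imipramine internal standard, and analysed by LC-MS/MS. Percent bound computed from peak area ratios.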

[6] = Toxicity in SCID mouse xenografted with human MV4-11 cells assessed as change weight loss at 100 mg/kg, po administered daily for 26 days; format: organism-based; conditions: in vivo, 624 h, time 26 day
Method in brief: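 Female C.B-17 SCID mice bearing subcutaneous MV4;11 flank tumors (5×10^6 cells with Matrigel 1:1), treated once tumors averaged about 100 mm3. Dosed 100 mg/kg daily by oral gavage for 26 days in 0.5% MC + 0.2% Tween 80 vehicle. Body weight measured daily.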

[7] = Toxicity in SCID mouse xenografted with human MV4-11 cells assessed as change weight loss at 300 mg/kg, po qd administered daily for 15 days; format: organism-based; conditions: in vivo, 360 h, time 15 day
Method in brief: (§3)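 Female C.B-17 SCID mice, 5–6 weeks old, implanted subcutaneously in the right flank with 5×10^6 MV4;11 cells in 1:1 Matrigel. Randomized at about 200 mm3. Dosed 300 mg/kg by oral gavage once daily for 15 days in 0.5% MC (400 cP) + 0.2% Tween 80 at 10 mL/kg. Body weight measured daily; caliper volume (0.5×W×W×L) three times weekly.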

[8] = Toxicity in SCID mouse xenografted with human MV4-11 cells assessed as signs of toxicity at 300 mg/kg, po qd administered daily for 15 days; format: organism-based; conditions: in vivo, 360 h, time 15 day; method in brief: as §3
MV4-11 [9] = experiment: Anti-tumor activity against luciferase-tagged human MV4-11 cells xenografted in NCG mouse assessed as induction of CD11b protein in human CD45+ cells at 150 mg/kg, po administered daily for 4 days measured after 48 hrs by qRT-PCR analysis; format: functional, organism-based; conditions: time 4.0 day, in the assay text read “flow cytometry analysis” for “qRT-PCR analysis”
Method in brief: (§4)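 Female NCG mice, 5–6 weeks old, given 5×10^6 luciferase-tagged MV4;11 cells IV via tail vein. Randomized at log-phase disease (day 27). Dosed 150 mg/kg oral gavage daily for 4 days in MC/Tween 80 vehicle. Read-outs 48 h after the last dose, five mice per group, mean ± SEM: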

MV4-11 [10] = experiment: Anti-tumor activity against luciferase-tagged human MV4-11 cells xenografted in NCG mouse assessed as decreased intensity of whole body bioluminescence signal at 150 mg/kg, po administered daily for 4 days measured after 48 hrs by bioluminescence analysis; format: functional, organism-based; conditions: time 4.0 day; method in brief: as §4

Activity (Menin (Homo sapiens)): 27% | Vd [1]: 0.33 L/kg | AUC(0-inf) [2]: 17600 ng·h/mL | Tmax [3]: 2 h | IC50 (K562): > 10000 nM | PPB [5]: 90.7%
SMILES: C=CC(=O)N1C[C@@H]2C[C@H]1CN2S(=O)(=O)c1ccc(N2CC(CN3CCC([C@@](CN4CCC4)(c4cccc(F)c4)[C@H]4CCC[C@@H]4NC(=O)OC)CC3)(OC)C2)cc1
IC50 (SEM cells): 51 nM | inhibition (MV4-11 [4]): Active | Activity [6]: Non-Toxic | Activity [7]: Non-Toxic | Activity [8]: Non-Toxic | Activity (MV4-11 [9]): Active | Activity (MV4-11 [10]): Active
